Active and inactive are the calls of the source.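 How the source made its calls: active means peak inhibition of the KCNQ2 potassium channel above 30% at some tested dose, plus a fitted dose response curve; inactive means no inhibition at any dose, or no curve.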
Molecular target: Potassium voltage-gated channel subfamily KQT member 2 (Rattus norvegicus) (UniProt O88943)
Assay: KCNQ2 potassium flux blockade – cell-based, FluxOR thallium flux, CRC set 3, selectivity assay for KCNK9 inhibitor project, SAR follow-up (AID 588798)
Settings: KCNQ2-expressing cells, FluxOR thallium flux fluorescence
Procedure, shortened: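 test system = CHO cells expressing rat KCNQ2 potassium channel | compound dosing = concentration-response series | incubation = dye loading 90 min, compound pre-incubation 20 min, both room temperature | technique = FluxOR thallium-sensitive dye, kinetic fluorescence reading | read-out = normalised fluorescence change ratio and IC50 | repeats = duplicate or more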

Potassium voltage-gated channel subfamily KQT member 2 (Rattus norvegicus), sequence (O88943 whole entry, looked up): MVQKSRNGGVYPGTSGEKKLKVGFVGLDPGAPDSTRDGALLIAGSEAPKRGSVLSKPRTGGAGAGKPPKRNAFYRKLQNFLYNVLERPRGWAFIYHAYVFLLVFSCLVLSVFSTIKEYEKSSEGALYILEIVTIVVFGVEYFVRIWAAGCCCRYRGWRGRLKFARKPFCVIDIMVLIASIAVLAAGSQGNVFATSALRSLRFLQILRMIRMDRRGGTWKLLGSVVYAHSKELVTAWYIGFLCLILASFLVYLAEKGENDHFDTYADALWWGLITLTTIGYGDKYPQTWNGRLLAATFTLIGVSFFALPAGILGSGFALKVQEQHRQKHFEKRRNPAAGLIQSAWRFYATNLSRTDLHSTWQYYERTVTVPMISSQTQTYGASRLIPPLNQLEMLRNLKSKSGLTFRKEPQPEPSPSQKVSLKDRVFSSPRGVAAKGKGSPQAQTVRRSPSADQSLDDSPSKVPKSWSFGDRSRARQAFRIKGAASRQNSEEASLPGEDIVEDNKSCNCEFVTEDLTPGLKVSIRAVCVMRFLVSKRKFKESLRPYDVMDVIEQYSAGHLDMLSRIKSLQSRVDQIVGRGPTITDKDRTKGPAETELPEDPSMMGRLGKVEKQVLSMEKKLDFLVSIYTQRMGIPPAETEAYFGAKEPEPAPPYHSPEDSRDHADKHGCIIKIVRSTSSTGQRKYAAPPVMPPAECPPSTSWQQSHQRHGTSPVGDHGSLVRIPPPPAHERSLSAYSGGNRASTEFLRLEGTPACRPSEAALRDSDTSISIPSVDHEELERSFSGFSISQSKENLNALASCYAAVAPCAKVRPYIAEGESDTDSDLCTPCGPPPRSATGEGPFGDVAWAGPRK

IC50 [µM]	SMILES
18	CC(C1CC2CCC1C2)n1c(SCc2ccccc2)nnc1-c1ccco1 (stereo not drawn)

Same assay, conditions: KCNQ2-expressing cells, FluxOR thallium flux fluorescence; at 30 µM (top of the series)

thallium flux ratio, lower = inhibition	SMILES
inactive	COc1ccc(C(=O)CSc2nnc(-c3ccco3)n2C(C)C2CC3CCC2C3)cc1 (stereo not drawn)
inactive	COc1cccc(C(=O)CSc2nnc(-c3ccco3)n2C(C)C2CC3CCC2C3)c1 (stereo not drawn)
inactive	CC(C1CC2CCC1C2)n1c(-c2ccc(N(C)C)cc2)n[nH]c1=S (stereo not drawn)
inactive	CC(CC1CC2CCC1C2)n1c(-c2ccco2)n[nH]c1=S (stereo not drawn)
inactive	CC(C1CC2CCC1C2)N(C)C(=O)c1ccco1 (stereo not drawn)
inactive	COc1cccc(-c2n[nH]c(=S)n2C(C)C2CC3CCC2C3)c1OC (stereo not drawn)
inactive	CC(C1CC2CCC1C2)n1c(-c2ccco2)n[nH]c1=S (stereo not drawn)
inactive	COc1cccc(-c2nnc(S(C)(=O)=O)n2C(C)C2CC3CCC2C3)c1 (stereo not drawn)
inactive	CC(C1CC2CCC1C2)n1c(-c2cccnc2)n[nH]c1=S (stereo not drawn)
inactive	S=c1[nH]nc(-c2ccco2)n1C1CC2CCC1C2 (stereo not drawn)
inactive	S=c1[nH]nc(-c2ccco2)n1CC1CC2CCC1C2 (stereo not drawn)
inactive	C[C@H](C1CCCCC1)n1c(-c2ccco2)n[nH]c1=S
inactive	CC(NC(=O)c1ccco1)C1CC2CCC1C2 (stereo not drawn)
inactive	CC(C1CC2CCC1C2)n1c(SCC#N)nnc1-c1cccs1 (stereo not drawn)
inactive	COc1cccc(Cc2n[nH]c(=S)n2C(C)C2CC3CCC2C3)c1 (stereo not drawn)
inactive	CC(C1CC2CCC1C2)n1c(-c2ccco2)n[nH]c1=O (stereo not drawn)
inactive	CC(C1CC2CCC1C2)n1c(-c2ccccn2)n[nH]c1=S (stereo not drawn)
inactive	CC(C1CC2CCC1C2)n1cnnc1-c1ccco1 (stereo not drawn)
inactive	COc1ccccc1C(=O)Nc1cc(NC(=O)c2ccccc2C(C)C)ccc1F
inactive	CC(C1CC2CCC1C2)n1c(SCC(=O)c2ccccc2)nnc1-c1ccco1 (stereo not drawn)
inactive	CC(c1cccc2ccccc12)n1c(-c2ccco2)n[nH]c1=S (stereo not drawn)

thallium flux ratio, lower = inhibition	SMILES
inactive	CC(C1CC2CCC1C2)n1c(-c2cccc(N(C)C)c2)n[nH]c1=S (stereo not drawn)
inactive	CC(C)Oc1ccccc1C(=O)Nc1cccc(NC(=O)c2ccccc2OC(F)(F)F)c1
inactive	COc1ccc(C(=O)CSc2nnc(-c3ccco3)n2C(C)C2CC3CCC2C3)cc1OC (stereo not drawn)
inactive	CC(C1CC2CCC1C2)n1c(-c2cccc(F)c2)n[nH]c1=S (stereo not drawn)
inactive	CC(C1C2CCC1CC2)n1c(-c2ccco2)n[nH]c1=S (stereo not drawn)
inactive	COc1cc(OC)cc(-c2n[nH]c(=S)n2C(C)C2CC3CCC2C3)c1 (stereo not drawn)
inactive	CC(C1CCCCC1)n1c(-c2ccco2)n[nH]c1=S (stereo not drawn)
inactive	CSc1nnc(-c2ccco2)n1C(C)C1CC2CCC1C2 (stereo not drawn)
inactive	C[C@@H](C1CCCCC1)n1c(-c2ccco2)n[nH]c1=S
inactive	CC(C1CC2CCC1C2)n1c(-c2ccccc2F)n[nH]c1=S (stereo not drawn)
inactive	CC(CCC1CCCC1)n1c(-c2ccco2)n[nH]c1=S (stereo not drawn)
inactive	CC(C1CC2CCC1C2)n1c(SCC(=O)c2ccc3c(c2)OCO3)nnc1-c1ccco1 (stereo not drawn)
inactive	CC(C1CC2CCC1C2)n1c(-c2ccco2)nnc1C(F)(F)F (stereo not drawn)
inactive	CC(C1CC2CCC1C2)n1c(SCC(=O)c2ccc(Cl)c(Cl)c2)nnc1-c1ccco1 (stereo not drawn)
inactive	COc1ccccc1C(=O)Nc1cccc(NC(=O)c2cccc3ccccc23)c1
inactive	COc1ccc(CCSc2nnc(-c3ccco3)n2C(C)C2CC3CCC2C3)cc1OC (stereo not drawn)
inactive	CC(C1CC2CCC1C2)n1c(-c2ccncc2)n[nH]c1=S (stereo not drawn)
inactive	CC(C1CC2CCC1C2)n1c(SC(F)F)nnc1-c1ccco1 (stereo not drawn)
inactive	CC(C)c1ccccc1C(=O)Nc1cccc(NC(=O)c2ccccc2OC(F)(F)F)c1
inactive	CC(C1CC2CCC1C2)n1c(-c2cccn2C)n[nH]c1=S (stereo not drawn)
inactive	CC(C1CC2CCC1C2)n1c(-c2cccs2)n[nH]c1=S (stereo not drawn)

Source: PubChem BioAssay AID588798 (Johns Hopkins Ion Channel Center, 2011)
